Assays:
Conditions in all cases: stereoisomer not certain
OR4D6 (Homo sapiens) = OR4D6 (Homo sapiens) (UniProt Q8NGJ1)
Procedure, shortened: (§1)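 Each entry records the cell line, G-protein, co-transfected protein and tags used. Methods varied with the source, often transient luciferase assays in mammalian cell lines. A receptor–molecule pair is called responsive (active) if the original authors judged its signal statistically different from baseline and non-responsive (inactive) otherwise.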

OR4D9 (Homo sapiens) = OR4D9 (Homo sapiens) (UniProt Q8NGE8)
Chain of OR4D9 (Homo sapiens) (Q8NGE8 whole entry): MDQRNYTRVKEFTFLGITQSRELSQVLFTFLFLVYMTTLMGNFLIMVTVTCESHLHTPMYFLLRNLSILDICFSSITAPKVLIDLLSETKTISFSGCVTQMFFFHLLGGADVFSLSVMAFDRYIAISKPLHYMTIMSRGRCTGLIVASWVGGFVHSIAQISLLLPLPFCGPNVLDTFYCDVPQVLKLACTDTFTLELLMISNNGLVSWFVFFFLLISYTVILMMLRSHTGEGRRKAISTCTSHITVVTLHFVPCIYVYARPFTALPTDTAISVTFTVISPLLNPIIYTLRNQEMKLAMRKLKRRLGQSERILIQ
Procedure, shortened: as §1

OR4E1 (Homo sapiens) = OR4E1 (Homo sapiens) (UniProt P0C645)
Chain of OR4E1 (Homo sapiens) (P0C645 whole entry): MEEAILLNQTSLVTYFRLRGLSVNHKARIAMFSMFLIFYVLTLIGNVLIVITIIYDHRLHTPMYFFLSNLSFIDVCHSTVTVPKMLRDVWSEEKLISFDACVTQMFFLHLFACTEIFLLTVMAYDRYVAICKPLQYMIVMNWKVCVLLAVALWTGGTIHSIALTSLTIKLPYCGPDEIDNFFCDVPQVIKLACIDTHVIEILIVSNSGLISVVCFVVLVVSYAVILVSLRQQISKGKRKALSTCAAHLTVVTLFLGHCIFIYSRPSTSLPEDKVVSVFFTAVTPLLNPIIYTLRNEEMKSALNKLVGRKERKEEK
Procedure, shortened: as §1

OR4E2 (Homo sapiens) = OR4E2 (Homo sapiens) (UniProt Q8NGC2)
Chain of OR4E2 (Homo sapiens) (Q8NGC2 whole entry): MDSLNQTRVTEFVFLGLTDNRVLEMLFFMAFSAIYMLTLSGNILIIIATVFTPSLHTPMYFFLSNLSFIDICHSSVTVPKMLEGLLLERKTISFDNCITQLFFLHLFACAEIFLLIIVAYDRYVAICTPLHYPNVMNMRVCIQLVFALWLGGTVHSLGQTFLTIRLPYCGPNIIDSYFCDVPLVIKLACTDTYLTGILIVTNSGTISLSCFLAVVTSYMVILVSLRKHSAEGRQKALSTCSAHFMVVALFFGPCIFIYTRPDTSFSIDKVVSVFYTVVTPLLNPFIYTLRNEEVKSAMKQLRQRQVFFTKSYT
Procedure, shortened: as §1

OR4F15 (Homo sapiens) = OR4F15 (Homo sapiens) (UniProt Q8NGB8)
Chain of OR4F15 (Homo sapiens) (Q8NGB8 whole entry): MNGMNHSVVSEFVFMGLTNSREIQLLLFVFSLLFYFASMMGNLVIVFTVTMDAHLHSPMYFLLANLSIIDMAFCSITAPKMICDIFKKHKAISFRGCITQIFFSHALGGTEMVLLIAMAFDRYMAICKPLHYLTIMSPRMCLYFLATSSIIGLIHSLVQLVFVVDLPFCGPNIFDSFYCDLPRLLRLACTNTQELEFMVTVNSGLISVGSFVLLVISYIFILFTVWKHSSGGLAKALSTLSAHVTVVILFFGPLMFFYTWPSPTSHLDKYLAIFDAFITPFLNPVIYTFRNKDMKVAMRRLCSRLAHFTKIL
Procedure, shortened: as §1

OR4F17 (Homo sapiens) = OR4F17 (Homo sapiens) (UniProt Q8NGA8)
Chain of OR4F17 (Homo sapiens) (Q8NGA8 whole entry): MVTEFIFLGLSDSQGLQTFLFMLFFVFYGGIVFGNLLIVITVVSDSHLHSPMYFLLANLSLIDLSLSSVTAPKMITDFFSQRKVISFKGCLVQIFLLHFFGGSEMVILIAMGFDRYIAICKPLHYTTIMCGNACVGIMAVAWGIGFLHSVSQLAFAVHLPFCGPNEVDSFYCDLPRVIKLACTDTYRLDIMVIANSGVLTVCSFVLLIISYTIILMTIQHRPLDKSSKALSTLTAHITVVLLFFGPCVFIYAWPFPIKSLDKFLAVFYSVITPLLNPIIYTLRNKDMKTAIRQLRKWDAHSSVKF
Procedure, shortened: as §1

OR4F21 (Homo sapiens) = OR4F21 (Homo sapiens) (UniProt O95013)
Chain of OR4F21 (Homo sapiens) (O95013 whole entry): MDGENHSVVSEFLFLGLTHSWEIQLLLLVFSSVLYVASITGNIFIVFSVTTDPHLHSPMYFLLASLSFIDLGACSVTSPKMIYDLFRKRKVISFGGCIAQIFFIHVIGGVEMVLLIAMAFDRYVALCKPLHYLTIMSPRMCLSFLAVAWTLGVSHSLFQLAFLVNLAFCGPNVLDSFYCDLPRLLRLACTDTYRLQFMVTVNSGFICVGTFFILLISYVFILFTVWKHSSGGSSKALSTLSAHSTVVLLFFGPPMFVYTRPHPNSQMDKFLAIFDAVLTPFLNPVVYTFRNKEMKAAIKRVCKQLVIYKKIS
Procedure, shortened: as §1

OR4D6 = system: OR4D6
Chain of OR4D6 (as listed by the source): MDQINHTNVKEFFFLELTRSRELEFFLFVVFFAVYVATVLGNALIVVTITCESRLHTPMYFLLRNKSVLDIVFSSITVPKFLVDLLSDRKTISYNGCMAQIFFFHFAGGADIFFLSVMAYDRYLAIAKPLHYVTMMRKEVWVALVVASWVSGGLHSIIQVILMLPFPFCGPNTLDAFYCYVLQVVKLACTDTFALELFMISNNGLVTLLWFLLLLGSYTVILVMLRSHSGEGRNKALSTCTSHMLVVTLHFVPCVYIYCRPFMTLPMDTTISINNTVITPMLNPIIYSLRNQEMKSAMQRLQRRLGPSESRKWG
Procedure, shortened: as §1

OR4E2 A119T = system: OR4E2 A119T
Chain of OR4E2 A119T (as listed by the source, stated change not applied): as the sequence (Q8NGC2 whole entry) above, with V118M, A119T, Q234R counted along it
Procedure, shortened: as §1

OR4E2 = system: OR4E2
Chain of OR4E2 (as listed by the source): as the sequence (Q8NGC2 whole entry) above, with V118M, Q234R counted along it
Procedure, shortened: as §1

Measured: odorant receptor agonist call

Chain of OR4D6 (Homo sapiens) (Q8NGJ1 whole entry): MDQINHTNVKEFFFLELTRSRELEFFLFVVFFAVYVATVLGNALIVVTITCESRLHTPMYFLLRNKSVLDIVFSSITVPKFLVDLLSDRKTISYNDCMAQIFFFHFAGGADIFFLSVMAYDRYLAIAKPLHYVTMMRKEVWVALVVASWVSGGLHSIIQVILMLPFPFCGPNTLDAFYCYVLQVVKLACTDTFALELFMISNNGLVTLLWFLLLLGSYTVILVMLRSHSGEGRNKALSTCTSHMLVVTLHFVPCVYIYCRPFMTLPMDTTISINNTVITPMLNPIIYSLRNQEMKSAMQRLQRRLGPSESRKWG

Cc1c([N+](=O)[O-])c(C)c([N+](=O)[O-])c(C(C)(C)C)c1[N+](=O)[O-]
not listed: OR4D6 | OR4E2 A119T | OR4E2
inactive: all other assays above

C=CCOC(=O)Cc1ccccc1
not listed: OR4E1 (Homo sapiens)
inactive: all other assays above

— the M2OR odorant receptor database
